Calls of active or inactive are those of the source. The calls are words filed in the database; no cut-off is given here.
Experiments:
[1] = test system: KB; test: Cytotoxicity against human KB cells expressing human RFC/FRalpha/PCFT after 96 hrs by CellTitre-Blue fluorescence assay in presence of thymidine; type: functional, cell-based
Method in brief: (§1)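 KB cells were grown in FF-RPMI with DFBS and 2 nM LCV, exposed to antifolate (0–1 μM) for 96 h at 37 °C, and read by CellTiter-Blue fluorescence. IC50 was taken from dose–response curves relative to untreated cells. Protection arms added adenosine 60 μM, thymidine 10 μM, AICA 320 μM, or folic acid 200 nM. Means of 3–10 experiments.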

[2] = (§2) Inhibition of GARFTase in human KB cells assessed as incorporation of [14C]-glycine into [14C]-formyl GAR incubated 30 mins prior to [14C]-glycine addition measured after 16 hrs by radiometric assay in presence of azaserin; type: cell-based
Method in brief: (§3)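 KB cells were preincubated 1 h in folate- and glutamine-free medium with 2 nM LCV and a range of drug concentrations. Azaserine (4 μM final) was added for 30 min, then 2 mM glutamine and [14C(U)]glycine (0.1 mCi/L) for 16 h at 37 °C. TCA extracts were ether-washed and run on AG1×8 anion exchange. [14C]formyl GAR was measured per mg protein, and IC50 was set against DMSO controls; three experiments.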

[3] = test system: KB; test: as §2; type: cell-based; method in brief: as §3
[4] = molecular target: T1, Reduced folate transporter (Homo sapiens) (UniProt P41440); test: Inhibition of human RFC expressed in chinese hamster PC43-10 cells assessed as reduction of [3H]MTX uptake at 10 uM after 48 hrs by scintillation counting analysis relative to control; type: cell-based
T1 sequence (whole entry): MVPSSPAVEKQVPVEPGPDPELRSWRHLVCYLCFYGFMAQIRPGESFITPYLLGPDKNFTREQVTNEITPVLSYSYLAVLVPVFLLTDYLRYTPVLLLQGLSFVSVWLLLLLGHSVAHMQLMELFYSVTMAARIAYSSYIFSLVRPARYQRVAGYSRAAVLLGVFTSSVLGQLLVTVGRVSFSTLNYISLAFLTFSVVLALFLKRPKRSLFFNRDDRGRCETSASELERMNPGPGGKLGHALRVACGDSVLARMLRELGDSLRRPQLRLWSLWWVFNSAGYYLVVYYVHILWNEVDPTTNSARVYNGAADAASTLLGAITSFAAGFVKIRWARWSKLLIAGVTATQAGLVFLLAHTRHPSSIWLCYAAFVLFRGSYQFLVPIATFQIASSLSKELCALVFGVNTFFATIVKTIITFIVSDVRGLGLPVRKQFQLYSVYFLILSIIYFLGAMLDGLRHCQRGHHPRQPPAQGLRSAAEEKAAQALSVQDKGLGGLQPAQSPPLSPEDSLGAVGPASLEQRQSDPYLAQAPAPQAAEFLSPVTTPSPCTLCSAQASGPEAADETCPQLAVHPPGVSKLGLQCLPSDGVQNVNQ
Method in brief: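 PC43-10 CHO cells expressing human RFC (~1.5 × 10^6) were seeded 48 h before assay. Uptake of 0.5 μM [3H]MTX was run in Hank's balanced salts for 2 min at 37 °C, with or without 10 μM unlabelled inhibitor, and stopped with ice-cold PBS. Cells were dissolved in 0.5 N NaOH, counted by scintillation and normalised to Folin-phenol protein (pmol/mg). RFC-null R2 cells gave baseline. Three experiments.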

[5] = test system: KB; test: Cytotoxicity against human KB cells expressing human RFC/FRalpha/PCFT after 96 hrs by CellTitre-Blue fluorescence assay in presence of folic acid; type: functional, cell-based; method in brief: as §1
[6] = test system: KB; test: Cytotoxicity against human KB cells at 10 uM incubated for 48 hrs followed by compound washout measured after 10 days by colony forming assay; type: functional, cell-based
Method in brief: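 About 500 KB cells were plated in FF-RPMI/DFBS with 2 nM LCV for 24 h. Drug (0–10 μM) was then added, and exposure is stated as 24 h in Methods and 48 h in the legend. Medium was replaced with drug-free FF-RPMI plus 2 nM LCV for 8–10 days. Colonies were fixed with 5% TCA, stained with 1% methylene blue in borate buffer pH 8.8, and counted; three experiments.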

[7] = Cytotoxicity against chinese hamster PC43-10 cells expressing human RFC after 96 hrs by CellTitre-Blue fluorescence assay; type: functional, cell-based; conditions: Cricetulus griseus, PC43-10, 96 h
Method in brief: (§4)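 CHO sublines were grown in FF-RPMI/DFBS; transfectants were maintained with G418. Cells were exposed to antifolate (0–1 μM) for 96 h at 37 °C with 2 nM LCV (RT16) or 25 nM LCV (R2/PCFT4). PC43-10 cells were grown in standard RPMI1640/DFBS instead. FRα specificity was tested by adding 200 nM folic acid. Viable cells were read by CellTiter-Blue fluorescence (ex 560/em 590), and IC50 was taken from dose–response curves; means of 3–10 experiments.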

[8] = test system: R2; test: Cytotoxicity against chinese hamster R2 cells after 96 hrs by CellTitre-Blue fluorescence assay; conditions: Cricetulus griseus, R2, 96 h
[9] = test system: KB; test: Induction of apoptosis in human KB cells assessed as necrotic cells at 1 uM after 96 hrs by Annexin V-FITC/7-AAD staining-based flow cytometry (RVB = 7.80%); type: functional
[10] = test system: KB; test: Cytotoxicity against human KB cells expressing human RFC/FRalpha/PCFT after 96 hrs by CellTitre-Blue fluorescence assay in presence of AICA; type: functional, cell-based; method in brief: as §1
[11] = Cytotoxicity against chinese hamster RT16 cells expressing human FRalpha after 96 hrs by CellTitre-Blue fluorescence assay; type: functional, cell-based; conditions: Cricetulus griseus, RT16, 96 h; method in brief: as §4

For Nc1nc2[nH]cc(CCCCc3ccc(C(=O)N[C@@H](CCC(=O)O)C(=O)O)cc3)c2c(=O)[nH]1, the Activity [1] was “Active”, the IC50 [2] was 29.7 nM and the inhibition [3] was “Dose-dependent effect”. The inhibition [4] was greater than 90%, the IC50 [5] was 700 nM and the Activity [6] was “Active”. It also gave an IC50 [7] of 56.6 nM, an IC50 [8] greater than 1000 nM and an Activity [9] of 0.456%. For the same compound, the Activity [10] was “Active” and the IC50 [11] was 8.6 nM.

Source: ChEMBL document CHEMBL3102834, “Discovery of 5-substituted pyrrolo[2,3-d]pyrimidine antifolates as dual-acting inhibitors of glycinamide ribonucleotide formyltransferase and 5-aminoimidazole-4-carboxamide ribonucleotide formyltransferase in de novo purine nucleotide biosynthesis: implications of inhibiting …” (J Med Chem, 2013)
